One may read the IC50 as the midpoint of a concentration-inhibition curve. The term Km denotes the substrate concentration at which the rate is half of its maximum.

The text below walks through data of ChEMBL document CHEMBL1126590, “32-Methyl-32-oxylanosterols: dual-action inhibitors of cholesterol biosynthesis” (J Med Chem, 1993).

Data set [1] concerns the target T1, 3-hydroxy-3-methylglutaryl-coenzyme A reductase (Homo sapiens, UniProt P04035).
T1 sequence (P04035 whole entry): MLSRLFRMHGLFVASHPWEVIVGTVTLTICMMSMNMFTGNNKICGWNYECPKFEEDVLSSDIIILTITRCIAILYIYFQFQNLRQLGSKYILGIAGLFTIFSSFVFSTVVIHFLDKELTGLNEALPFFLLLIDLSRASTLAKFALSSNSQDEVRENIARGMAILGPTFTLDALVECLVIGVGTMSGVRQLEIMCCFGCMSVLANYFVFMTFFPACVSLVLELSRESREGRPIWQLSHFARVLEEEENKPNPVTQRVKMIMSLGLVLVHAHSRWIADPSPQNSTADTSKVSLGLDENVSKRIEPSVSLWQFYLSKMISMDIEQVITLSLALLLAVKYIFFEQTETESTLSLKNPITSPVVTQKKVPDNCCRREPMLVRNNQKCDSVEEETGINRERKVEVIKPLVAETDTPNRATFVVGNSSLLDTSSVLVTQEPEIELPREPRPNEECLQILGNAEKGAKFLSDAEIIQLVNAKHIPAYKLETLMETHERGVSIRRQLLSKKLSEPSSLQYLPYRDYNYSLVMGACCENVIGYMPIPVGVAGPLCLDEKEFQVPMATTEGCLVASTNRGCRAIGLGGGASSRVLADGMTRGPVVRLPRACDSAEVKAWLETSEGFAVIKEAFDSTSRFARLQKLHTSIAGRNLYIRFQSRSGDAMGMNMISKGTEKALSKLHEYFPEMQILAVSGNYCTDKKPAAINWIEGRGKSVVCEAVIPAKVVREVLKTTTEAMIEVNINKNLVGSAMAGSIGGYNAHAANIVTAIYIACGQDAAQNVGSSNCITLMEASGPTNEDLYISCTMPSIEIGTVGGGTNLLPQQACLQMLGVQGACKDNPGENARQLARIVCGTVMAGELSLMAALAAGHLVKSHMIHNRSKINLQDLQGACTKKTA
In words: Inhibition of HMG-coA Reductase enzyme in chinese hamster ovary cells. The data set is classed as cell-based, Cricetulus griseus, CHO. In short, it runs like this: (§1)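 Cells grown in McCoy's 5a medium with 1% delipidated FBS under 5% CO2 and treated 4 h with compound given as a BSA suspension from an ethanol stock (final BSA 0.5 mg/mL, ethanol ≤0.5%). Cells permeabilized with 30 μg/mL digitonin in CSK buffer pH 6.8, then preincubated 20 min at 37 °C. Conversion of [14C]HMG-CoA to mevalonolactone measured with [3H]mevalonolactone internal standard and TLC separation. Value is the concentration reducing activity to 50% of control.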

Data set [2] addresses T1, 3-hydroxy-3-methylglutaryl-coenzyme A reductase. In words: Inhibition of HMG-coA Reductase enzyme in AR45 cells. The data set is classed as cell-based. In short, it runs like this: as §1
Data set [3] concerns the target Lanosterol 14-alpha demethylase (Cricetulus griseus). In words: Inhibition of cytochrome P450DM in intact CHO cells.
Data set [4] has as its target T2, Lanosterol 14-alpha demethylase (Rattus norvegicus, UniProt Q64654).
T2 sequence (Q64654 whole entry): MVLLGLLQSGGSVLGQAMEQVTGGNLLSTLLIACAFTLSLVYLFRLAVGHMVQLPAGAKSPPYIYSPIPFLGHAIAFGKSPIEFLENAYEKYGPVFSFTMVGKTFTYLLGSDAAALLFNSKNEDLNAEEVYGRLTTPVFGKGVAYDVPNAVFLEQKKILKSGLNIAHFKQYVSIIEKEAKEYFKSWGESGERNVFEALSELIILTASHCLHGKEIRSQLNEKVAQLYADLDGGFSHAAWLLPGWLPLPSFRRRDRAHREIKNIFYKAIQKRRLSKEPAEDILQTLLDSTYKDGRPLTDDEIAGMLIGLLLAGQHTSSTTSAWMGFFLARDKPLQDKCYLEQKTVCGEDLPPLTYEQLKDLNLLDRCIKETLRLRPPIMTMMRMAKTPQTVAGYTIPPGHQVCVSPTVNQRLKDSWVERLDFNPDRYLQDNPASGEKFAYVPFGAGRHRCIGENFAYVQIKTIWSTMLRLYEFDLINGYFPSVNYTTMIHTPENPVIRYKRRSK
In words: (§2) Inhibition rat liver microsome cytochrome P450DM. The data set is classed as microsomes. In short, it runs like this:
(§3)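 Buffer: phosphate pH 7.4 with glutathione, EDTA, 20% glycerol, NAD(P)H cofactors, isocitrate/isocitrate dehydrogenase, MgCl2, AY-9944, NaCN. Diene product quantified by UV-HPLC. IC50 taken from linear plots of reciprocal turnover vs inhibitor concentration.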
Background: Liver microsomes are a subcellular fraction often used to study metabolism.

Substrate in data set [5]: [H][C@]1([C@]([H])(C)CCCC(C)C)CC[C@@]2(C)C3=C(CC[C@]12C)[C@@]1(C)CC[C@H](O)C(C)(C)C1CC3
The description is as §2. The data set is classed as microsomes. Put shortly: as §3

Turning to `CC(=O)[C@@]12CC[C@H]([C@H](C)CCCC(C)C)[C@@]1(C)CCC1C2=CCC2C(C)(C)[C@@H](O)CC[C@]12C` (stereo partly drawn), the concentration for half-maximal inhibition (IC50) is 1000 nM in data set [1], greater than 20000 nM in data set [2], 2700 nM in data set [3] and 9100 nM in data set [4].
For `CC(C)CCC[C@@H](C)[C@H]1CC[C@@]2(C(C)O)C3=CCC4C(C)(C)[C@@H](O)CC[C@]4(C)C3CC[C@]12C` (stereo in doubt; 17a), the IC50 in data set [1] is 3000 nM; in data set [2] (ar45) it was greater than 20000 nM; in data set [3], 300 nM; in data set [4], 330 nM.
On to `CC(C)CCC[C@@H](C)[C@H]1CC[C@@]2(C(C)O)C3=CCC4C(C)(C)[C@@H](O)CC[C@]4(C)C3CC[C@]12C` (stereo in doubt; 17b), for which the IC50 in data set [1] is 1500 nM; in data set [2], greater than 20000 nM; in data set [3], 300 nM; in data set [4], 1600 nM.

B1: Lanosterol 14-alpha demethylase (Rattus norvegicus) (protein)
chain: MVLLGLLQSGGSVLGQAMEQVTGGNLLSTLLIACAFTLSLVYLFRLAVGHMVQLPAGAKSPPYIYSPIPFLGHAIAFGKSPIEFLENAYEKYGPVFSFTMVGKTFTYLLGSDAAALLFNSKNEDLNAEEVYGRLTTPVFGKGVAYDVPNAVFLEQKKILKSGLNIAHFKQYVSIIEKEAKEYFKSWGESGERNVFEALSELIILTASHCLHGKEIRSQLNEKVAQLYADLDGGFSHAAWLLPGWLPLPSFRRRDRAHREIKNIFYKAIQKRRLSKEPAEDILQTLLDSTYKDGRPLTDDEIAGMLIGLLLAGQHTSSTTSAWMGFFLARDKPLQDKCYLEQKTVCGEDLPPLTYEQLKDLNLLDRCIKETLRLRPPIMTMMRMAKTPQTVAGYTIPPGHQVCVSPTVNQRLKDSWVERLDFNPDRYLQDNPASGEKFAYVPFGAGRHRCIGENFAYVQIKTIWSTMLRLYEFDLINGYFPSVNYTTMIHTPENPVIRYKRRSK
Regarding B1, in data set [5], the Km stood at 33 µM.
